Source: publication PMC11618768 (Scientific Reports, 2024)
Values after ≈ are worked out from the molar mass of the structure shown. Values joined by “and” are separate entries in the source; they are usually repeats but may differ in a detail not shown here. Identical values can stand only once.

What was measured:
MRSA strain (ATCC 43300) = test: MIC and MBC, broth dilution; assay type: cell-based, Methicillin-resistant Staphylococcus aureus
Outline: (§1)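 Strains were grown from LB agar colonies in LB (180 rpm, 37 °C, 12 h), then diluted 1:100 and grown 3 h to log phase. The inoculum was adjusted to 1 × 10^6 CFU/mL for 96-well broth dilution, 37 °C, 18 h. MIC was the lowest concentration without visible growth. For MBC, 100.0 µL per well was plated on MHA (37 °C, 16–20 h); MBC was the lowest concentration without colonies.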

B. subtilis = settings: cited from earlier work
HK-2 cells = test: Cell viability assay using MTT; assay type: cell-based
Outline: (§2)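 Cells were kept in RPMI 1640 with 10% FBS and 1% penicillin-streptomycin at 37 °C, 5% CO2. They were seeded at 1 × 10^5 cells/well and grown 24 h to about 80% confluence. After medium removal, test compound was added at final 0.78125–100.0 µg/mL (twofold series), with a 0.5% DMSO control. Exposure was 24 h or 48 h, then MTT for 4 h, A490. Three repeats; IC50 derived.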

MRSA-244288 = test: MIC and MBC, broth dilution; assay type: cell-based, Methicillin-resistant Staphylococcus aureus; settings: MRSA-244,288, clinical isolate
Outline: as §1

MRSA-244135 = test: MIC and MBC, broth dilution; assay type: cell-based, Methicillin-resistant Staphylococcus aureus; settings: MRSA-244,135, clinical isolate
Outline: as §1

human KB carcinoma cells = settings: cited from earlier work
MRSA-244757 = test: MIC and MBC, broth dilution; assay type: cell-based, Methicillin-resistant Staphylococcus aureus; settings: MRSA-244,757, clinical isolate
Outline: as §1

HaCat cells = test: Cell viability assay using MTT; assay type: cell-based
Outline: as §2

MRSA-244661 = test: MIC and MBC, broth dilution; assay type: cell-based, Methicillin-resistant Staphylococcus aureus; settings: MRSA-244,661, clinical isolate
Outline: as §1

S. aureus = settings: cited from earlier work
MRSA-244268 = test: MIC and MBC, broth dilution; assay type: cell-based, Methicillin-resistant Staphylococcus aureus; settings: MRSA-244,268, clinical isolate
Outline: as §1

MRSA-244548 = test: MIC and MBC, broth dilution; assay type: cell-based, Methicillin-resistant Staphylococcus aureus; settings: MRSA-244,548, clinical isolate
Outline: as §1

[1] = system: rabbit red blood cells (RBCs); test: In vitro hemolysis assay; assay type: cell-based; settings: 1 h, rabbit erythrocytes
Outline: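 Rabbit erythrocytes were exposed 1 h to test compound at 1/2×, 1× and 2× MIC. After centrifugation, supernatants were read spectrophotometrically at 570 nm and photographed. PBS served as negative control, and a positive control was included. n = 3.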

MRSA (ATCC 433000) [2] = test: Scanning electron microscopy; assay type: cell-based, Methicillin-resistant Staphylococcus aureus; settings: 2×MIC, 12 h
Outline: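 Log-phase MRSA exposed to test compound at 2×MIC for 12 h at 37 °C, with untreated cells as blank control. Cells were washed three times in PBS […]. They were fixed in 2.5% glutaraldehyde plus 2% paraformaldehyde for 12 h, air-dried and imaged by scanning electron microscopy.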

LO2 cells = test: Cell viability assay using MTT; assay type: cell-based
Outline: as §2

MRSA-244358 = test: MIC and MBC, broth dilution; assay type: cell-based, Methicillin-resistant Staphylococcus aureus; settings: MRSA-244,358, clinical isolate
Outline: as §1

MRSA [3] = test: Mouse skin infection model; assay type: in vivo; settings: day 13; 2.0 µg/mL once daily, mice
Outline: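 SPF male and female mice (18.0–22.0 g) had dorsal fur shaved and both sides of the back scalded with a scaldometer. 20.0 µL log-phase MRSA (1.5-3 × 10^6 CFU/mL in sterile saline) went onto each wound, which was then covered with sterile gauze. Test compound or vancomycin (2.0 µg/mL, 20.0 µL) was applied topically once daily, and model mice got solvent. Wounds were photographed daily for 13 days, and H&E sections were taken on day 13 (n = 6).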

MRSA-244425 = test: MIC and MBC, broth dilution; assay type: cell-based, Methicillin-resistant Staphylococcus aureus; settings: MRSA-244,425, clinical isolate
Outline: as §1

MRSA (ATCC 433000) [4] = test: Time-kill assay; assay type: cell-based, Methicillin-resistant Staphylococcus aureus; settings: 24 h
Outline: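 MRSA grown to log phase in LB (37 °C, 180 rpm) and adjusted to 1 × 10^6 CFU/mL. Incubated in 24-well plates with test compound at 0, 1/2×MIC or MIC for 24 h at 37 °C. Sampled every 2 h, with absorbance read at 570 nm.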

P. notatum = settings: cited from earlier work
MRSA (ATCC 433000) [5] = test: SYTOX green and PI assay; assay type: cell-based, Methicillin-resistant Staphylococcus aureus; settings: 1/2×, 2×MIC, 12 h
Outline: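 Log-phase MRSA grown in LB at 37 °C, 180 rpm, adjusted to 1 × 10^6 CFU/mL. Exposed to test compound at 1/2×, 1× and 2×MIC for 12 h at 37 °C, then stained with SYTO 9 and PI for 30 min in the dark. Washed twice in PBS (pH 7.5, 0.1 M), then imaged by fluorescence microscopy: green marks viable cells, red marks dead cells.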

MRSA-244410 = test: MIC and MBC, broth dilution; assay type: cell-based, Methicillin-resistant Staphylococcus aureus; settings: MRSA-244,410, clinical isolate
Outline: as §1

MRSA-244862 = test: MIC and MBC, broth dilution; assay type: cell-based, Methicillin-resistant Staphylococcus aureus; settings: MRSA-244,862, clinical isolate
Outline: as §1

MRSA [6] = settings: cited from earlier work
MRSA [7] = settings: cited from earlier work; remark: listed apart in the source

Compound `CN[C@H](CC(C)C)C(=O)N[C@H]1C(=O)N[C@@H](CC(N)=O)C(=O)N[C@H]2C(=O)N[C@H]3C(=O)N[C@H](C(=O)N[C@H](C(=O)O)c4cc(O)cc(O)c4-c4cc3ccc4O)[C@H](O)c3ccc(c(Cl)c3)Oc3cc2cc(c3O[C@@H]2O[C@H](CO)[C@@H](O)[C@H](O)[C@H]2O[C@H]2C[C@](C)(N)[C@H](O)[C@H](C)O2)Oc2ccc(cc2Cl)[C@H]1O` [vancomycin, reference compound] has an MIC (MRSA strain (ATCC 43300); Staphylococcus aureus, ATCC43|ATCC43300|MRSA) of 1 µg/mL (≈ 0.69 µM).

For `COC1=CC(=O)c2c(O)c3c(c(O)c2C1=O)O[C@]1(Oc2c(cc4cc(C)oc(=O)c4c2O)[C@@H](O)[C@@H]1O)[C@@H]3O` [Griseorhodin C], the Inhibitory activity (B. subtilis) is given as “inhibitory activity”, the “Cell morphology under the microscope” value (HK-2 cells; 50 ~ 100 µg/mL) is given as “the cell morphology remained normal and the arrangement was regular, and no fragmentation or cell death was observed” and the “IC50 (cell viability)” value (HK-2 cells; MTT, 48 h) is given as 86.32 µg/mL (≈ 164 µM). The MIC (MRSA-244288) was 1 µg/mL (≈ 1.9 µM), the MIC (MRSA-244135) was 2 µg/mL (≈ 3.8 µM) and the Inhibitory activity (human KB carcinoma cells) was “inhibitory activity”. For the same compound, the MIC (MRSA-244757) was 1 µg/mL (≈ 1.9 µM), the “Cell morphology under the microscope” value (HaCat cells; 50 ~ 100 µg/mL) was “the cell morphology remained normal and the arrangement was regular, and no fragmentation or cell death was observed” and the “IC50 (cell viability)” value (HaCat cells; MTT, 48 h) was 59.27 µg/mL (≈ 113 µM). The MIC (MRSA-244661) was 1 µg/mL (≈ 1.9 µM), the Inhibitory activity (S. aureus) was “inhibitory activity” and the MIC (MRSA-244268) was 2 µg/mL (≈ 3.8 µM). The MIC (MRSA-244548) was 0.5 µg/mL (≈ 0.95 µM), the Hemolysis rate ([1]; 1/2 MIC) was 0.70% and the Hemolysis rate ([1]; 2×MIC) was 2.13%. For the same compound, the Hemolysis rate ([1]; MIC) was 1.77%, the “Morphological changes of MRSA by SEM” value (MRSA (ATCC 433000) [2]) was “the cell walls appeared wrinkled, the surfaces showed signs of damage, and cellular integrity was compromised” and the “Cell morphology under the microscope” value (LO2 cells; 50 ~ 100 µg/mL) was “the cell morphology remained normal and the arrangement was regular, and no fragmentation or cell death was observed”. The “IC50 (cell viability)” value (LO2 cells; MTT, 48 h) was 156.2 µg/mL (≈ 297 µM), the MIC (MRSA-244358) was 1 µg/mL (≈ 1.9 µM) and the “HE staining of skin wound” value (MRSA [3]) was “fewer inflammatory cells, lower thickness, and better structural integrity of hair follicles and other structures compared to the Vancomycin-treated group”. The MIC (MRSA-244425) was 1 µg/mL (≈ 1.9 µM), the “Inhibition of MRSA growth in time-kill curve” value (MRSA (ATCC 433000) [4]; 1/2×MIC, vs control group) was “some inhibition of MRSA growth compared to the control group” and the “Bacteriostatic activity in time-kill curve compared with vancomycin” value (MRSA (ATCC 433000) [4]; MIC) was “stronger bacteriostatic activity against MRSA than the clinically positive control drug, vancomycin”. For the same compound, the Inhibitory activity (P. notatum) was “inhibitory activity”, the “LIVE/DEAD fluorescence (red dead, green viable cells)” value (MRSA (ATCC 433000) [5]) was “exhibits bactericidal effects against MRSA” and the MIC (MRSA strain (ATCC 43300); MRSA ATCC 43,300) was 1.0 µg/mL and 1 µg/mL. The MIC (MRSA-244410) was 1 µg/mL (≈ 1.9 µM) and the MIC (MRSA-244862) was 1 µg/mL (≈ 1.9 µM).

For 7,8-dideoxygriseorhodin C, the “Decrease in MIC on simultaneous treatment with oxacillin” value (MRSA [6]) is listed as “approximately tenfold decrease in MIC” and the Combination index (MRSA [6]; with oxacillin) is listed as under 0.5.

In the case of 8-Methoxygriseorhodin C, the “MIC against MRSA” value (MRSA [7]) is listed as 0.78 µg/mL.
